Experimental data published in ChEMBL document CHEMBL4837210 (Eur J Med Chem, 2021).
Calls of active or inactive are those of the source. The rule behind the calls is not given here.

What was measured:
[1] = system: Bacillus pumilus; assay: Antibacterial activity against penicillin-susceptible Bacillus pumilus CMCC 63202 assessed as bacterial growth inhibition by broth dilution method; assay type: functional; settings: time 24 hrs
Outline: (§1)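 Broth microdilution in Mueller Hinton broth. A 0.5 McFarland suspension was diluted tenfold, giving an inoculum of 1.5 × 10⁷ cfu/mL. This was added to 2-fold serial compound dilutions from […]. Plates were incubated aerobically at 37 °C for 24 h. MIC was the lowest concentration with no visible turbidity.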

[2] = system: Staphylococcus aureus; assay: Bactericidal activity against penicillin-resistant Staphylococcus aureus measured after 24 hrs by CLSI protocol based method; assay type: functional
Outline: (§2)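 MBC after broth microdilution. After 24 h, aliquots from clear wells were plated on tryptic soy agar and incubated aerobically 24 h at 37 °C. MBC was the lowest concentration giving no colonies.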

[3] = system: Staphylococcus epidermidis; assay: Bactericidal activity against penicillin-resistant Staphylococcus epidermidis measured after 24 hrs by CLSI protocol based method; assay type: functional; outline: as §2
[4] = system: Staphylococcus aureus; assay: Antibacterial activity against penicillin-resistant Staphylococcus aureus assessed as inhibition of bacterial growth measured by broth microdilution method; assay type: functional; settings: time 24 hrs
Outline: (§3)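 Broth microdilution MIC. A 0.5 McFarland suspension was diluted 10-fold and added at 1.5 × 10⁷ cfu/mL to 2-fold dilutions (0.125–64) in Mueller Hinton broth. Incubated aerobically 24 h at 37 °C. MIC was the lowest concentration with no visible turbidity.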

[5] = system: Staphylococcus aureus; assay: Bactericidal activity against erythromycin-susceptible Staphylococcus aureus ATCC 25923 measured after 24 hrs by CLSI protocol based method; assay type: functional; outline: as §2
[6] = system: Staphylococcus aureus; assay: Antibacterial activity against methicillin-resistant Staphylococcus aureus ATCC 43300 assessed as inhibition of bacterial growth by broth microdilution method; assay type: functional; settings: time 24 hrs; outline: as §3
[7] = system: Staphylococcus aureus; assay: In vivo antibacterial activity against […] Staphylococcus aureus ATCC 25923 infected in Kunming mouse assessed as reduction in bacterial load at 25 mg/kg, ip administered 1 hr post bacterial infection and measured after 1 hr post compound treatment; assay type: functional, organism-based
Outline: (§4)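 Kunming mice (~25 g, 6 per group) infected intravenously with 6 × 10⁷ CFU S. aureus ATCC25923 in 0.2 mL saline. About 1 h later, 1, 5 or 25 mg/kg was given intraperitoneally in 0.5 mL vehicle, with linezolid as reference. Orbital blood (100 µL) was taken before and 1 h after treatment, spread on MH agar and counted after 24 h.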

[8] = system: Streptococcus pyogenes; assay: Antibacterial activity against erythromycin-susceptible Streptococcus pyogenes clinical isolate 1 assessed as bacterial growth inhibition incubated for 24 hrs by CLSI protocol based broth microdilution method; assay type: functional
[9] = system: Staphylococcus aureus; assay: Antibacterial activity against Staphylococcus aureus ATCC 25923 assessed as reduction in bacterial growth measured after 18 passages by resistance development assay relative to control; assay type: functional; settings: time 24 hrs
Outline: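 Serial-passage resistance test with S. aureus ATCC25923. Cells from wells at 0.5× MIC made the next inoculum (~10⁷ CFU/mL), and the MIC was redetermined after 24 h at 37 °C.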

[10] = system: Staphylococcus aureus; assay: In vivo antibacterial activity against […] Staphylococcus aureus ATCC 25923 infected in Kunming mouse assessed as reduction in viable bacterial cells at 5 mg/kg, administered 1 hr post bacterial infection and measured after 1 hr post compound treatment; assay type: functional, organism-based; outline: as §4
[11] = system: Staphylococcus aureus; assay: Antibacterial activity against Staphylococcus aureus assessed as inhibition of bacterial growth measured by broth microdilution method; assay type: functional; settings: time 24 hrs; outline: as §1
[12] = system: Enterococcus faecalis; assay: Antibacterial activity against vancomycin-resistant Enterococcus faecalis ATCC 51299 assessed as bacterial growth inhibition incubated for 24 hrs by CLSI protocol based broth microdilution method; assay type: functional
[13] = system: Bacillus subtilis; assay: Ratio of MBC to MIC against penicillin-susceptible Bacillus subtilis ATCC 9372; assay type: functional
Outline: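 Ratio of MBC to MIC, both measured by broth microdilution in MH broth (37 °C, 24 h); MBC was scored by subculturing clear wells onto tryptic soy agar for 24 h. Following CLSI, a ratio of 4 or less counts as bactericidal.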

[14] = system: Bacillus subtilis; assay: Antibacterial activity against penicillin-susceptible Bacillus subtilis ATCC 9372 assessed as bacterial growth inhibition incubated for 24 hrs by CLSI protocol based broth microdilution method; assay type: functional
[15] = system: Bacillus pumilus; assay: Induction of morphological changes in Bacillus pumilus CMCC 63202 assessed as alteration in length measured at 0.5 times MIC after 18 hrs by Phase contrast light microscope analysis (reference value: 1.2 to 3 micrometer); assay type: functional

C[n+]1c2ccccc2c(/C=C/c2ccc(C(C)(C)C)cc2)c2ccccc21.[I-]
MIC [1]: 0.5 µg/mL
MBC [2]: 4 µg/mL
MIC [3]: 1 µg/mL
MIC [4]: 2 µg/mL
MBC [5]: 2 µg/mL
MIC [6]: 1 µg/mL
Activity [7]: Active
MIC [8]: < 0.125 µg/mL
fold change (FC) [9]: 2
Activity [10]: Active
MIC [11]: 0.5 µg/mL
MIC [12]: 4 µg/mL
Ratio [13]: 2
MIC [14]: 0.25 µg/mL
Activity [15]: 20 um
